# The list is not random: actives were taken first. Their share in the collection is about 1.6%.
# ABCG2 block = ABCG2 efflux pump inhibitors, primary screen, multiplex with ABCB1, IgMXP3 cells, flow cytometry | Broad substrate specificity ATP-binding cassette transporter ABCG2 (Homo sapiens), Q9UNQ0 | JC-1 efflux | inhibition, % at 6.6 µM | 0.1% of 190,000 active | AID 1325, 2008;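 active means inhibition above 80%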;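 further: 0% = DMSO and 100% = nicardipine control wells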
#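 Test system: ABCG2 IgMXP3 and barcoded ABCB1 CCRF-Adr cell mix; Schedule: cells with compound and JC-1, 10 min at 25 °C, rotating, no wash; Technique: flow cytometry of retained JC-1 fluorescence; Measure: % inhibition of efflux relative to nicardipine and DMSO; Controls: nicardipine high and DMSO low controls.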
# PKD1 inh = inhibitors of human PKD1 kinase, biochemical, fluorescence polarization; inhibition, % (test concentration not listed); Serine/threonine-protein kinase D1 (Homo sapiens), Q15139; PKD1 kinase fluorescence polarization assay; 0.056% of 200,000 active; AID 797, 2007; in the data active means inhibition above about 50%
# p47phox inh = p47phox/p22phox peptide binding inhibitors, primary screen, biochemical, uHTS, NADPH oxidase regulatory subunit. AID 1274, 2008. fluorescence polarization, 2 h. 0.53% of 220,000 active. Neutrophil cytosol factor 1 (Homo sapiens), P14598. inhibition, % at 24.7 µM;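 active means inhibition above about 30%, limit read from the data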;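 further: 0% = p47phox with labelled peptide and 100% = labelled peptide alone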
# Target sequence (P14598 whole entry, looked up): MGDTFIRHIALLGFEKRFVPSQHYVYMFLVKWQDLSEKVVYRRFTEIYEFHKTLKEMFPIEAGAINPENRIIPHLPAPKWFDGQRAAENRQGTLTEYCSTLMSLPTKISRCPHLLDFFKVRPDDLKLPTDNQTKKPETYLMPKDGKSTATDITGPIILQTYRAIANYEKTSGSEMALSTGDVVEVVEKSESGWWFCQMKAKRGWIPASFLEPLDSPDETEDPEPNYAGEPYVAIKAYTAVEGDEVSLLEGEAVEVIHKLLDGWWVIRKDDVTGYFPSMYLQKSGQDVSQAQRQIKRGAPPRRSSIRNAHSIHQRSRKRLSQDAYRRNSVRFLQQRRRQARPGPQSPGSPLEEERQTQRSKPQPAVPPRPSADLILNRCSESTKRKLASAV
# HSV augment = enhancers of HSV replication in host cells, fold increase, host cell viability | HSV replication augmentation in cells | maximum fold increase | 0.005% of 220,000 active; in the data active means maximum fold increase above about 1.5; inconclusive means no clear call, values can overlap the other calls; tested in PC3 cells
# ABCB1 inh = ABCB1 efflux pump inhibitors, primary screen, cell-based, multiplex, flow cytometry, ABCG2 counter-screen; CCRF-Adr cells, JC-1 efflux; inhibition, % at 6.6 µM; ATP-dependent translocase ABCB1 (Homo sapiens), P08183; 0.067% of 190,000 active; in the data active means inhibition above about 40%;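 further: 0% = vehicle and 100% = reference inhibitor; higher value means more JC-1 retained so stronger ABCB1 efflux block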
# PHOSPHO1 block = PubChem AID 1565; Phosphoethanolamine/phosphocholine phosphatase (Homo sapiens), Q8TCT1; recombinant PHOSPHO1, absorbance phosphatase assay; inhibition, % at 13.3 µM; 1.1% of 290,000 active; in the data active means inhibition above about 60%
# Target sequence (Q8TCT1 whole entry, looked up): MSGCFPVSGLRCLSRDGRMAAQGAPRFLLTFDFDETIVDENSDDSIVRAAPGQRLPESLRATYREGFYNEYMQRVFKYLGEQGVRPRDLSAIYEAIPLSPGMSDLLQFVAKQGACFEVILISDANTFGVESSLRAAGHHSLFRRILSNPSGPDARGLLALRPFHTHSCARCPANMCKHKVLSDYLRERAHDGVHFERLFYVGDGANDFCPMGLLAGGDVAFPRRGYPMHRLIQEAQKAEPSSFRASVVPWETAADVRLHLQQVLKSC
# ABCB1 confirm = ABCB1 efflux pump inhibitors, confirmation, cell-based, single point, ABCG2 counter-screen. inhibition, % at 6.6 µM. CCRF-Adr cells, JC-1 efflux, flow cytometry. 7% of 270 active. shares compounds with ABCG2 block. AID 1451, 2008;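 active means inhibition of pump activity above 50%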;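 further: 0% = DMSO and 100% = nicardipine full pump inhibition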
# ABCG2 single pt = ABCG2 efflux pump inhibitors, confirmation, single point, IgMXP3 cells, ABCB1 counter-screen paired; 6% of 270 active; inhibition, % at 6.6 µM; shares compounds with ABCG2 block; JC-1 efflux, flow cytometry;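 active means inhibition above 50%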;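 further: 0% = DMSO wells and 100% = nicardipine pump inhibitor wells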
# IgMXP3 autofluor = compound autofluorescence in ABCG2-expressing IgMXP3 cells, confirmation, artefact control for ABC transporter inhibitor project, cell-based, 488/530 nm, flow cytometry. fluorescence at 6.6 µM. compound autofluorescence 488/530 nm; stronger effect = higher value. shares compounds with ABCG2 block. 30% of 270 active;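 active means fluorescence in ABCG2-expressing cells above the plate's control-well mean plus 3 SD, cut at about 15 in these data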;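 further: median cell fluorescence with compound minus that of DMSO-treated control cells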
# CCRF autofluor = compound autofluorescence in ABCB1-expressing CCRF-Adr cells, confirmation, artefact control for ABC transporter inhibitor project, cell-based, 488/530 nm, flow cytometry | 30% of 270 active | AID 1483, 2009 | shares compounds with ABCG2 block | compound autofluorescence 488/530 nm; stronger effect = higher value | fluorescence at 6.6 µM;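 active means fluorescence beyond the plate control mean plus 3 SD, with a fluorescence-to-maximum score over 2, cut at about 25 in these data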
# * hit, by the source's call; i = inactive; ? = inconclusive; · = no result given; + = active, no number.
SMILES,ABCG2 block,PKD1 inh,p47phox inh,HSV augment,ABCB1 inh,PHOSPHO1 block,ABCB1 confirm,ABCG2 single pt,IgMXP3 autofluor,CCRF autofluor
Cc1ccc(-c2c(C(=O)NCc3ccc(F)cc3)oc(=O)c3ccccc23)cc1,83.1*,-10.8,-7.2,i,27.0,-11.7,9.1,27.0,5.26,9.86
Cc1ccc(CCSc2ccc(C(C)C)cc2)cn1,0.8,-8.4,-9.7,i,0.1,-11.4,·,·,·,·
COc1ccc(-c2cc(C#N)nc(Oc3ccc(Cl)cc3)n2)cc1,83.5*,-5.9,-10.0,i,-0.1,14.8,11.4,9.9,34.8*,25.6*
O=C(NC(=S)Nc1ccc(F)cc1)C1CCCCC1,·,·,·,·,·,-10.1,·,·,·,·
Cc1ccccc1Cn1cc(S(=O)(=O)CC(=O)Nc2nccs2)c2ccccc21,83.5*,-2.6,-15.0,i,9.2,-4.4,6.7,13.6,-1.09,-2.14
O=C(Nc1cc(Cl)ccc1N1CCCC1)C1=NN(c2ccccc2)C(=O)CC1,·,·,·,·,·,22.3,·,·,·,·
COc1cccc(NC(=S)NNC(=O)Cn2nc(C(F)(F)F)cc2C)c1,9.8,4.0,-13.5,i,1.4,1.0,·,·,·,·
COc1ccccc1N1CCN(C(=O)CSc2nc3ccccc3[nH]2)CC1,8.4,-0.7,-12.1,i,0.6,25.7,·,·,·,·
O=c1oc2ccccc2cc1-c1nc2c(s1)CCCC2,54.9,9.1,-9.1,·,6.7,4.9,5.5,9.8,11.5,1.96
COC(=O)c1sc2cc([N+](=O)[O-])cc(SCC(C)C)c2c1N,153.8*,-2.2,-10.2,?,61.1*,2.3,-1.6,22.2,45.8*,112*
Cc1cc(/C=C(\C#N)C(=O)O)c(C)n1CC(C)C,+,7.0,4.9,i,+,11.3,-2.0,-5.3,39.8*,4.41
COc1ccc(CCNC(=O)COC(=O)/C=C/c2ccc(OC)c(OC)c2)cc1,88.7*,0.1,-11.8,i,0.4,13.3,0.8,56.0*,-2.09,-3.79
O=C1Nc2ccccc2Oc2cc([N+](=O)[O-])cc(Oc3ccccc3)c21,88.8*,-4.0,-105.6,·,37.5,-7.4,2.8,17.1,19.8*,59*
CNc1nc2cc([N+](=O)[O-])c([N+](=O)[O-])cc2nc1NC,123.6*,-7.7,1.3,i,0.2,20.6,47.7,69.3*,20.8*,30.5*
CCN1CCc2[nH]c3ccccc3c2C1,·,·,·,·,·,28.6,·,·,·,·
CC(NC(=O)COC(=O)Cc1ccsc1)C1CC2CCC1C2 (stereo not drawn),132.0*,-7.0,-4.3,i,35.0,-21.0,6.9,4.2,-2.14,-4.74
CCc1ccc2oc(-c3ccc(OC)cc3)cc(=Nc3c(C)n(C)n(-c4ccccc4)c3=O)c2c1,96.9*,-2.4,-5.8,i,44.4*,-15.2,28.1,40.7,0.21,1.61
C/C(=N\NC(=O)COc1cc(C)cc(C)c1)c1ccc(N2CCOCC2)cc1,91.7*,9.0,-7.0,i,0.4,-3.8,0.8,41.8,-2.19,-4.59
NC(Cc1ccccc1)C(=O)N1CCCCC1 (stereo not drawn),·,·,·,·,·,47.9,·,·,·,·
COc1ccc(CCNS(=O)(=O)c2csc(C(N)=O)c2)cc1OC,·,·,·,·,·,31.5,·,·,·,·
COc1ccc(C(=O)CSc2nnc(CNC(=O)c3ccccc3)o2)cc1,·,·,·,·,·,17.4,·,·,·,·
CC(=O)c1c(C)[nH]c(C(=O)OCC(=O)Nc2cc(Cl)ccc2[N+](=O)[O-])c1C,9.0,9.6,4.8,i,6.2,-4.5,9.1,34.1,4.51,11.7
O=C(c1nc2ccccn2c1CNCCn1ccc2ccccc21)N1CCOCC1,·,·,-2.3,i,·,23.7,·,·,·,·
COc1ccc(NC(=O)N2CCc3ccccc3C2)c(OC)c1,·,·,·,·,·,38.3,·,·,·,·
COc1ccc(C2=NS(=O)(=O)N(C)C(C(=O)N3CCC(C(N)=O)CC3)=C2)cc1,·,·,·,·,·,33.4,·,·,·,·
SMILES,ABCG2 block,PKD1 inh,p47phox inh,HSV augment,ABCB1 inh,PHOSPHO1 block,ABCB1 confirm,ABCG2 single pt,IgMXP3 autofluor,CCRF autofluor
Cc1ccc(/C=C2\CCC3=C2OC(N)=C(C#N)C3c2ccc(C)cc2)cc1 (stereo not drawn),85.3*,-6.3,-142.0,?,56.2*,25.3,-0.8,10.2,65.5*,87.1*
Cc1ccc([N+](=O)[O-])cc1-c1ccc(/C=N/NC(=O)c2cc3c(ccc4ccccc43)o2)o1,-0.1,-8.4,-38.2,·,-0.6,7.1,·,·,·,·
O=c1c(Cl)c(Cl)cnn1Cc1nnc(-c2ccc(Cl)cc2)o1,-0.1,-4.2,2.8,i,0.2,-26.9,·,·,·,·
Cc1ccc(NC(=O)c2ccc3c(SCC(=O)O)c4c(nc3c2)CCCC4)c(Br)c1,·,·,·,·,·,31.5,·,·,·,·
CCOc1ccc(OCc2cccc(C(=O)N/N=C/c3cccnc3)c2)cc1,86.6*,-19.5,-11.4,i,1.5,-2.8,-1.8,21.6,4.21,3.16
COc1ccc(CNC(=O)c2noc(C(C)C)c2[N+](=O)[O-])cc1,9.1,-9.4,5.8,i,0.8,-23.9,·,·,·,·
COc1ccc(CCNCC2C(Oc3ccc(Cl)cc3)C(=O)N2c2ccccc2C)cc1OC (stereo not drawn),18.6,-0.8,8.3,i,53.1*,1.8,30.8,36.6,5.11,5.81
N/N=c1\sc2ccccc2n1-c1ccccc1,-0.4,-2.5,-23.7,i,0.0,37.3,·,·,·,·
O=C(c1ccco1)N1CCN(c2nc(C(F)(F)F)nc3c2nnn3Cc2ccccc2)CC1,64.4,-6.4,2.6,i,15.4,-5.8,23.1,26.6,72.9*,37*

# Screens deposited in PubChem BioAssay by several laboratories.
